Most compounds without a hit are left out; they make up all but 4.3% or so of the library.
TAAR1 ag – agonists of human TAAR1. 360,000 compounds, 0.99% hits. activation, % at 3 µM. CHO RD-HGA16 TAAR1, Fluo-8 calcium fluorescence; vehicle wells 0%, saturating PEA agonist 100%;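 active means activation above the mean activation of all test compounds in the run plus 3 SD, cut at about 38% in these data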
Target sequence (Q96RJ0 whole entry, looked up): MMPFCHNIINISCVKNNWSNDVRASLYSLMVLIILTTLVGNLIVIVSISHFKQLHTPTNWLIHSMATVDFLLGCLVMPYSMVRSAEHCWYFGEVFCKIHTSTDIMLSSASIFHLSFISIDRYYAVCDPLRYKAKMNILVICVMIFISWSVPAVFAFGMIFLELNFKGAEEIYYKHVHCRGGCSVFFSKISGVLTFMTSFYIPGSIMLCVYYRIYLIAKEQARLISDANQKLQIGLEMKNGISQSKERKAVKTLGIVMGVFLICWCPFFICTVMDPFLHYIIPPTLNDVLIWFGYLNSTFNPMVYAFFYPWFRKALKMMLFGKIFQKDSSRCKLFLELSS
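Signal – calcium-sensitive Fluo-8 signal, excitation 470-495, emission 515-575 nm · System – RD-HGA16 (CHO) cells co-expressing Gα16 and hTAAR1 · Incubation – 17-24 h seeding, 75 min 37 °C dye, 30 min RT · Compound dosing – 3 µM single concentration · Repeats – no replicates (n 1)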
HTR2A ag – agonists of mouse serotonin 5-HT2A receptor (HTR2A). 360,000 compounds, 0.66% hits. AID 624169. activation, % at 7.6 µM. CHO-K1 mHTR2A beta-arrestin complementation, luminescence; percent of 30 µM serotonin response. P35363;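 active means activation above a run cutoff, the mean activation of all tested compounds plus 3 SD, cut at about 14% in these data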
B2AR ag – human beta-2 adrenergic receptor agonism by FAP | P07550 | Am2.2-beta2AR cells, FAP receptor internalization, flow cytometry | response, % (no concentration beside the values) | 340,000 compounds, 0.43% hits | AID 504454;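 active means response above a set limit, near 3 SD of response in nonfluorescent compounds, cut at about 42% in these data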
MC4R antagonist – blocks human MC4R cAMP signaling; inhibition, % at 6.5 µM; MC4R-expressing cells, MTII-stimulated cAMP, LANCE TR-FRET; 360,000 compounds, 0.48% hits; AID 540295; P32245;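 active means inhibition above its plate's cutoff, the mean of tested wells on that plate plus 3 SD, cut at about 29% in these data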
Target sequence (P32245 whole entry, looked up): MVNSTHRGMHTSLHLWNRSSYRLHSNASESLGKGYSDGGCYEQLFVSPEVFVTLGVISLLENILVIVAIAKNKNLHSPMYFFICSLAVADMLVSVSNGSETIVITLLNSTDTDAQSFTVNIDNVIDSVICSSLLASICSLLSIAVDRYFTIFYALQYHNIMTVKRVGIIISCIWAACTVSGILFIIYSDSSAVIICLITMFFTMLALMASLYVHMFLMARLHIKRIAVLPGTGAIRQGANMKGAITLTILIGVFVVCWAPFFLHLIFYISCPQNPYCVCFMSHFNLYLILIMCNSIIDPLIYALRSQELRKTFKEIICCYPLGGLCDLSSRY
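Test system: U2OS cells stably expressing human melanocortin 4 receptor (MC4R); also added: Melanotan II challenge; compound: 6.5 µM single dose; timing: 30-min compound preincubation, 1-h Melanotan II challenge, 1-h detection, room temperature; signal: Eu-cAMP/anti-cAMP TR-FRET, emission 671 nm; repeats: one well per compound, no replicates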
TAAR1 antagonist – human TAAR1 antagonism. CHO RD-HGA16 TAAR1, Fluo-8 calcium fluorescence, antagonist. 360,000 compounds, 1.5% hits. Q96RJ0. inhibition, % at 3 µM;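 active means inhibition above a per-plate cutoff, the mean inhibition of test compounds on that plate plus 3 SD, cut at about 49% in these data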
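Test system – hTAAR1-expressing CHO RD-HGA16 cells, Gα16-coupled · Also added – β-PEA at EC80 concentration, post-compound challenge · Compound – 3 µM, single point · Incubation – dye loading 75 min at 37 °C, then 30 min room temperature · Measured by – Fluo-8 intracellular calcium dye fluorescence, real-time kinetic reads · Benchmarks – vehicle and agonist controls · Replicates – singlicate, one well per test compound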
MC4R barr agon – activates human MC4R beta-arrestin recruitment | U2OS MC4R beta-arrestin complementation, luminescence; percent of melanotan II response, DMSO zero | 360,000 compounds, 0.98% hits | AID 540308 | P32245 | activation, % at 8.9 µM;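 active means activation above a per-plate cutoff, the mean activation of sample wells on that plate plus 3 SD, cut at about 8% in these data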
nonsel antag count – counter-screen for TAAR1 antagonists: nonselective antagonists. shares compounds with TAAR1 antagonist. counterscreen cell line, calcium fluorescence, antagonist mode. inhibition, % at 3 µM. 2,400 compounds, 77% hits; in the data active means inhibition above about 22%;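 further: CHO-Ga16 host cells stimulated with ATP at an EC80 level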
TAAR1 ant conf – confirmation of human TAAR1 antagonists; TAAR1-expressing cells, fluorescence antagonist read-out; shares compounds with TAAR1 antagonist; 2,400 compounds, 40% hits; inhibition, % at 3 µM; in the data active means inhibition above about 49%;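 further: CHO-Ga16 host cells challenged with agonist PEA near its EC80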
Ga16 ag counter – nonselective Ga16 agonism, counter-screen. Ga16-expressing cells, calcium fluorescence, agonist counterscreen. 2,400 compounds, 18% hits. activation, % at 3 µM. shares compounds with TAAR1 antagonist. AID 651953; in the data active means activation above about 12%
TAAR1 ag count – TAAR1 agonism, antagonist counter-screen; shares compounds with TAAR1 antagonist; activation, % at 3 µM; 2,400 compounds, 2% hits; hTAAR1 cell line, fluorescence activation, agonist mode; in the data active means activation above about 37%;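 further: CHO cells stably expressing TAAR1 with calcium dye readout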
Numbers stand for hits; . = inactive; / = no result given.

SMILES	TAAR1 ag	HTR2A ag	B2AR ag	MC4R antagonist	TAAR1 antagonist	MC4R barr agon	nonsel antag count	TAAR1 ant conf	Ga16 ag counter	TAAR1 ag count
O=C(Nc1ccc(N2CCN(C(=O)c3ccco3)CC2)c(Cl)c1)c1cccs1	.	.	.	.	49.6	.	30.6	.	.	.
OCC1OC(C(N=Nc2ccccc2)=NNc2ccccc2)C(O)C1O (configuration not stated)	.	/	/	/	.	/	/	/	/	/
Cc1ccc(S(=O)(=O)NCC(=O)N2CCN(c3ccc(F)cc3)CC2)cc1	.	.	.	.	.	.	/	/	/	/
Cc1cccc(C(=O)NC(=S)NCc2ccccc2)c1	.	.	.	.	.	.	/	/	/	/
C/C(=N\NC(=O)c1ccncc1)c1cccc(NC(=O)c2ccc(C(C)(C)C)cc2)c1	.	.	.	.	76.0	.	37.0	54.0	.	.
Cc1nc(N2CCN(Cc3ccc4c(c3)OCO4)CC2)c2oc3ccccc3c2n1	.	.	.	.	72	.	.	.	.	.
COC(=O)c1sc(-c2ccc(C(C)(C)C)cc2)cc1NC(=O)c1ccccc1C(=O)O	.	.	.	.	.	.	/	/	/	/
COc1ccccc1CNc1nc(NCCOc2ccccc2Cl)c2sccc2n1	.	.	/	.	.	.	/	/	/	/
Cc1ccc(NS(=O)(=O)c2c(C(=O)N3CCCCCC3)c(C)n(C)c2C)c(C)c1	.	.	.	.	.	.	/	/	/	/
COc1ccccc1N(C)S(=O)(=O)c1ccc(C(=O)Nc2cc(OC)c(OC)c(OC)c2)cc1	.	.	.	.	57	.	23	.	.	.
COC(=O)[C@H]1[C@@H](O)[C@@]2(O)c3c(OC)cc(OC)cc3O[C@@]2(c2ccc(OC)cc2)[C@@H]1c1ccc(F)cc1	.	/	/	/	.	/	/	/	/	/
O=C(C(=O)N1CCC(CNS(=O)(=O)c2ccc(F)c(F)c2)CC1)c1cc2ccccc2o1	.	/	/	/	.	/	/	/	/	/
COc1ccc([C@H]2CC(=O)C=C(c3cccc(Br)c3)C2)cc1OC	.	.	.	.	64	.	.	.	.	.
Cc1c(Nc2ccc3nonc3c2[N+](=O)[O-])c(=O)n(-c2ccccc2)n1C	.	.	.	.	.	.	/	/	/	/
COc1cccc(-c2nc(C(=O)NCC3CCCO3)cc3c2[nH]c2ccccc23)c1 (configuration not stated)	.	.	.	.	77	.	26	.	.	.
C=C(C)COc1ccc(-c2[nH]ncc2-c2ccccc2)c(O)c1	.	.	.	.	60.1	.	.	.	.	.
COC(=O)c1oc2ccc(Br)cc2c1NC(=O)CN1CCN(C)CC1	.	.	.	.	.	.	/	/	/	/
COc1cccc(-c2csc(N3CCN(C(=S)NCC(C)C)CC3)n2)c1	.	.	.	.	65	.	42	.	.	.
O=C(CN1CCCCCC1)Nc1nc2ccccc2s1	.	.	.	.	.	.	/	/	/	/
O=C(NCC1COc2ccccc2O1)C1CCN(S(=O)(=O)c2ccc(Cl)cc2)CC1 (configuration not stated)	.	.	.	.	51.0	.	24.4	.	11.8	.
O=C(c1cccs1)c1coc2ccc(O)c(CN3CCOCC3)c12	.	.	.	.	106	.	.	.	.	.
Cc1ccc(/C=N/NC(=O)c2ccc(N(C)S(=O)(=O)c3ccccc3)cc2)cc1	.	.	.	.	.	.	/	/	/	/
COC(=O)c1cn(-c2ccccc2)nc1-c1ccc(OC)cc1	.	.	.	.	.	.	/	/	/	/
CC(C)Nc1nc(NCCOc2ccccc2)c2sccc2n1	.	.	/	.	.	.	/	/	/	/
O=C(O)c1ccc[n+](Cc2ccc([N+](=O)[O-])cc2)c1	.	.	.	.	.	.	/	/	/	/
SMILES	TAAR1 ag	HTR2A ag	B2AR ag	MC4R antagonist	TAAR1 antagonist	MC4R barr agon	nonsel antag count	TAAR1 ant conf	Ga16 ag counter	TAAR1 ag count
O=C(NCc1cccnc1)C12CC3CC(CC(Cl)(C3)C1)C2	.	.	.	.	.	.	/	/	/	/
O=S(=O)(Nc1ccc(S(=O)(=O)N2CCCC2)cc1)c1ccc(F)cc1	.	.	.	.	.	.	/	/	/	/
COc1ccccc1-c1ccc2c(c1)C(C)(Cc1cc(Cl)ccc1C(F)(F)F)C(=O)N2 (configuration not stated)	.	.	/	.	.	.	/	/	/	/
COc1ccccc1Oc1ccc(S(=O)(=O)N2CCCCC2)cc1NC(=O)CCNC(C)=O	.	.	.	.	.	.	/	/	/	/
COc1ccc(OC)c(CN2CCCC(C(=O)N3CCCCC3)C2)c1 (configuration not stated)	.	.	.	.	106.2	.	.	.	.	.
COC(=O)c1cc2c(c3c4cc(OC)ccc4n(S(=O)(=O)c4cccc(C)c4)c13)C(=O)N(C)C2	.	/	/	/	.	/	/	/	/	/
CCN(C[C@H]1N[C@@](CC)(C(=O)OC)[C@H]2C(=O)N(Cc3ccccc3)C(=O)[C@@H]12)C(=O)c1ccccc1	.	.	.	.	50.1	.	24.7	.	.	.
COc1ccc(NC(=O)N2CCN(c3nc(-c4cccc(OC)c4)cs3)CC2)cc1	.	.	.	.	64	.	38	59	.	.
Cc1onc(-c2c(F)cccc2Cl)c1C(=O)Nc1cccc(S(=O)(=O)N2CCOCC2)c1	.	.	.	.	50.4	.	26.2	.	.	.
Cc1csc(SCCn2c(N3CCN(c4ccccc4)CC3)nc3c2c(=O)[nH]c(=O)n3C)n1	.	.	.	.	54.0	.	.	.	.	.
CCN1CCN(Cc2nc3cc(NC(=O)COc4ccc([N+](=O)[O-])cc4)ccc3n2C)CC1	.	.	.	.	.	.	/	/	/	/
Cc1ccccc1S(=O)(=O)Oc1ccc2ccc(O)cc2c1	.	.	.	.	66.4	.	30.3	.	.	.
